Where a SMILES comes first, the peptide text is derived from it. [ ]: non-standard residue; d: D form. The star is where a group is joined. ProΨ(CH2NH)PheNH2 = NC(=O)[C@H](Cc1ccccc1)NC[C@@H]1CCCN1*; dProψ(CH2NH)PheNH2 = NC(=O)[C@H](Cc1ccccc1)NC[C@H]1CCCN1*; X3 = NC(=O)[C@H](Cc1ccc(O)cc1)NC[C@H]1CCCN1*; Desaminotyrosyl = O=C(CCc1ccc(O)cc1)*; Hydrocinnamoyl = O=C(CCc1ccccc1)*; X9 = O=C(CCN1c2ccccc2Sc2ccccc21)*; X2 = O=C(Cc1ccccc1C(F)(F)F)*; Sar = CNCC(=O)O
Key:
[1] = target: Gastrin-releasing peptide receptor (Mus musculus, UniProt P21729); experiment: Ability of peptide to inhibit binding of 10 pM [125I]gastrin releasing peptide to S-3T3 cell membrane.; assay type: cell-based
Sequence of Gastrin-releasing peptide receptor (P21729 whole entry): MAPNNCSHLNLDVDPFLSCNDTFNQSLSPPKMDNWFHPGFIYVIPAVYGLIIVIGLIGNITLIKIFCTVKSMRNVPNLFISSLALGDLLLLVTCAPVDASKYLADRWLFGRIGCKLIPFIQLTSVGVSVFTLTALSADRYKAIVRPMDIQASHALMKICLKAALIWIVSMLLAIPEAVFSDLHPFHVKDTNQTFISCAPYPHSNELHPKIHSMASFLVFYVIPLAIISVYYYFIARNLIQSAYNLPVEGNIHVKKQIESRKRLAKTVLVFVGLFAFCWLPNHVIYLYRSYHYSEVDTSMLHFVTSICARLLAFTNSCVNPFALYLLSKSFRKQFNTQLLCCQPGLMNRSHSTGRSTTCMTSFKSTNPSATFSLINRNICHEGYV
How it was run: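 Swiss 3T3 membranes (10 µg protein) incubated in triplicate with 10 pM [125I]GRP(1-27) in HEPES-KOH pH 6.8 (20 mM) with EGTA, MgCl2, BSA and protease inhibitors, 60 min at 37 °C with shaking. Terminated by filtration through PEI-pretreated GF/B filters, gamma counted. Nonspecific binding taken with 10 nM unlabeled GRP(1-27). IC50 for half-maximal inhibition of specific binding by Hill plot analysis.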

[2] = target: Gastrin-releasing peptide receptor (Mus musculus) (UniProt P21729); experiment: Inhibition of 6 nM bombesin induced [3H]thymidine incorporation measured in swiss 3T3 cells using a mitogenicity assay; assay type: functional, cell-based
Sequence of Gastrin-releasing peptide receptor (Mus musculus) (P21729 whole entry): as above
How it was run: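 Density-arrested quiescent Swiss 3T3 monolayers treated in triplicate with test peptide (generally log dilutions) plus 6 nM bombesin for 18 h, then pulsed 2 h with 0.5 µCi [3H]thymidine per well. Cells washed with cold PBS, fixed in methanol/acetic acid, solubilized, scintillation counted. IC50 ± SEM over replicate trials; na means no activity at 10^-4 M.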

CC(C)[C@H](NC(=O)[C@H](C)NC(=O)[C@H](Cc1c[nH]c2ccccc12)NC(=O)[C@H](Cc1cnc[nH]1)NC(=O)C[C@@H](C)c1ccccc1)C(=O)N[C@H](C)C(=O)N[C@@H](Cc1cnc[nH]1)C(=O)N1CCC[C@@H]1CN[C@@H](Cc1ccccc1)C(N)=O
IC50 [1]: 0.49 nM

CC(C)[C@H](NC(=O)[C@H](C)NC(=O)[C@H](Cc1c[nH]c2ccccc12)NC(=O)[C@H](Cc1c[nH]cn1)NC(=O)[C@@H](N)Cc1ccc2ccccc2c1)C(=O)N[C@H](C)C(=O)N[C@@H](Cc1c[nH]cn1)C(=O)N1CCC[C@@H]1CN[C@@H](Cc1ccccc1)C(N)=O
Activity [2]: 45 nM | IC50 [1]: 7.7 nM

CC(C)[C@H](NC(=O)[C@H](C)NC(=O)[C@H](Cc1c[nH]c2ccccc12)NC(=O)[C@H](Cc1cnc[nH]1)NC(=O)Cc1cccc(C(F)(F)F)c1)C(=O)N[C@H](C)C(=O)N[C@@H](Cc1cnc[nH]1)C(=O)N1CCC[C@@H]1CN[C@@H](Cc1ccccc1)C(N)=O
IC50 [1]: 8.4 nM

CC(C)[C@H](NC(=O)[C@H](C)NC(=O)[C@H](Cc1c[nH]c2ccccc12)NC(=O)[C@H](Cc1cnc[nH]1)NC(=O)c1cc2ccccc2cn1)C(=O)N[C@H](C)C(=O)N[C@@H](Cc1cnc[nH]1)C(=O)N1CCC[C@@H]1CN[C@@H](Cc1ccccc1)C(N)=O
IC50 [1]: 0.57 nM

CC(C)[C@H](NC(=O)[C@H](C)NC(=O)[C@H](Cc1c[nH]c2ccccc12)NC(=O)[C@H](Cc1cnc[nH]1)NC(=O)Cc1ccc(C(F)(F)F)cc1)C(=O)N[C@H](C)C(=O)N[C@@H](Cc1cnc[nH]1)C(=O)N1CCC[C@@H]1CN[C@@H](Cc1ccccc1)C(N)=O
IC50 [1]: 3.7 nM

CC(C)[C@H](NC(=O)[C@H](C)NC(=O)[C@H](Cc1c[nH]c2ccccc12)NC(=O)[C@H](Cc1c[nH]cn1)NC(=O)C1CCc2ccccc2C1)C(=O)N[C@H](C)C(=O)N[C@@H](Cc1c[nH]cn1)C(=O)N1CCC[C@@H]1CN[C@@H](Cc1ccccc1)C(N)=O (some centres undefined)
Activity [2]: 4 nM

CC(C)[C@H](NC(=O)[C@H](C)NC(=O)[C@H](Cc1c[nH]c2ccccc12)NC(=O)[C@H](Cc1c[nH]cn1)NC(=O)CCc1cccc(C(F)(F)F)c1)C(=O)N[C@H](C)C(=O)N[C@@H](Cc1c[nH]cn1)C(=O)N1CCC[C@@H]1CN[C@@H](Cc1ccccc1)C(N)=O
Activity [2]: 0.35 nM

CC(C)[C@H](NC(=O)[C@H](C)NC(=O)[C@H](Cc1c[nH]c2ccccc12)NC(=O)[C@H](Cc1c[nH]cn1)NC(=O)CCc1ccccc1)C(=O)N[C@H](C)C(=O)N[C@@H](Cc1c[nH]cn1)C(=O)N1CCC[C@@H]1CN[C@@H](Cc1ccc2ccccc2c1)C(N)=O
Activity [2]: 40 nM

CC(C)[C@H](NC(=O)[C@H](C)NC(=O)[C@H](Cc1c[nH]c2ccccc12)NC(=O)[C@H](Cc1c[nH]cn1)NC(=O)C[C@@H](C)c1ccccc1)C(=O)N[C@H](C)C(=O)N[C@@H](Cc1c[nH]cn1)C(=O)N1CCC[C@@H]1CN[C@@H](Cc1ccccc1)C(N)=O
Activity [2]: 17 nM

CC(C)[C@H](NC(=O)[C@H](C)NC(=O)[C@H](Cc1c[nH]c2ccccc12)NC(=O)[C@H](Cc1c[nH]cn1)NC(=O)C[C@H](C)c1ccccc1)C(=O)N[C@H](C)C(=O)N[C@@H](Cc1c[nH]cn1)C(=O)N1CCC[C@@H]1CN[C@@H](Cc1ccccc1)C(N)=O
Activity [2]: 0.16 nM

CC(C)[C@H](NC(=O)[C@H](C)NC(=O)[C@H](Cc1c[nH]c2ccccc12)NC(=O)[C@H](Cc1c[nH]cn1)NC(=O)Cc1ccc(C(F)(F)F)cc1)C(=O)N[C@H](C)C(=O)N[C@@H](Cc1c[nH]cn1)C(=O)N1CCC[C@@H]1CN[C@@H](Cc1ccccc1)C(N)=O
Activity [2]: 200 nM

CC(C)[C@H](NC(=O)[C@H](C)NC(=O)[C@H](Cc1c[nH]c2ccccc12)NC(=O)[C@H](Cc1c[nH]cn1)NC(=O)Cc1cccc(C(F)(F)F)c1)C(=O)N[C@H](C)C(=O)N[C@@H](Cc1c[nH]cn1)C(=O)N1CCC[C@@H]1CN[C@@H](Cc1ccccc1)C(N)=O
Activity [2]: 260 nM

CC(C)[C@H](NC(=O)[C@H](C)NC(=O)[C@H](Cc1c[nH]c2ccccc12)NC(=O)[C@H](Cc1c[nH]cn1)NC(=O)c1cc2ccccc2cn1)C(=O)N[C@H](C)C(=O)N[C@@H](Cc1c[nH]cn1)C(=O)N1CCC[C@@H]1CN[C@@H](Cc1ccccc1)C(N)=O
Activity [2]: 4 nM

CC(C)[C@H](NC(=O)[C@H](C)NC(=O)[C@H](Cc1c[nH]c2ccccc12)NC(=O)[C@H](Cc1c[nH]cn1)NC(=O)c1cccc2ccccc12)C(=O)N[C@H](C)C(=O)N[C@@H](Cc1c[nH]cn1)C(=O)N1CCC[C@@H]1CN[C@@H](Cc1ccccc1)C(N)=O
Activity [2]: 0.3 nM

CCCCC(NC[C@H]1CCCN1C(=O)[C@H](Cc1cccs1)NC(=O)[C@@H](C)NC(=O)[C@@H](NC(=O)[C@H](C)NC(=O)[C@H](Cc1c[nH]c2ccccc12)NC(=O)[C@H](Cc1c[nH]cn1)NC(=O)CCc1ccccc1)C(C)C)C(N)=O (some centres undefined)
Activity [2]: 300 nM

CC(C)[C@H](NC(=O)[C@H](C)NC(=O)[C@H](Cc1c[nH]c2ccccc12)NC(=O)[C@H](Cc1c[nH]cn1)NC(=O)CCc1ccc(O)cc1)C(=O)N[C@H](C)C(=O)N[C@@H](Cc1c[nH]cn1)C(=O)N1CCC[C@@H]1CN[C@@H](Cc1ccccc1)C(N)=O (Desaminotyrosyl-HWAV[dA]H-{dProψ(CH2NH)PheNH2})
Activity [2]: 0.16 nM

CC(C)[C@H](NC(=O)[C@H](C)NC(=O)[C@H](Cc1c[nH]c2ccccc12)NC(=O)[C@H](Cc1c[nH]cn1)NC(=O)CCc1ccccc1)C(=O)N(C)CC(=O)N[C@@H](Cc1c[nH]cn1)C(=O)N1CCC[C@H]1CN[C@@H](Cc1ccccc1)C(N)=O (Hydrocinnamoyl-HWAV[Sar]H-{ProΨ(CH2NH)PheNH2})
Activity [2]: 0.43 nM

CC(C)[C@H](NC(=O)[C@H](C)NC(=O)[C@H](Cc1c[nH]c2ccccc12)NC(=O)[C@H](Cc1c[nH]cn1)NC(=O)CCc1ccccc1)C(=O)N[C@H](C)C(=O)N[C@@H](Cc1c[nH]cn1)C(=O)N1CCC[C@@H]1CN[C@@H](Cc1ccc(O)cc1)C(N)=O (Hydrocinnamoyl-HWAV[dA]H-X3)
Activity [2]: 10 nM | IC50 [1]: 0.33 nM

CC(C)[C@H](NC(=O)[C@H](C)NC(=O)[C@H](Cc1c[nH]c2ccccc12)NC(=O)[C@H](Cc1c[nH]cn1)NC(=O)Cc1ccccc1C(F)(F)F)C(=O)N[C@H](C)C(=O)N[C@@H](Cc1c[nH]cn1)C(=O)N1CCC[C@@H]1CN[C@@H](Cc1ccccc1)C(N)=O (X2-HWAV[dA]H-{dProψ(CH2NH)PheNH2})
Activity [2]: 330 nM | IC50 [1]: 12 nM

CC(C)[C@H](NC(=O)[C@H](C)NC(=O)[C@H](Cc1c[nH]c2ccccc12)NC(=O)[C@H](Cc1c[nH]cn1)NC(=O)CCN1c2ccccc2Sc2ccccc21)C(=O)N[C@H](C)C(=O)N[C@@H](Cc1c[nH]cn1)C(=O)N1CCC[C@@H]1CN[C@@H](Cc1ccccc1)C(N)=O (X9-HWAV[dA]H-{dProψ(CH2NH)PheNH2})
Activity [2]: 29 nM | IC50 [1]: 1.9 nM

CC(NC(=O)[C@H](Cc1csc2ccccc12)NC(=O)[C@H](Cc1c[nH]cn1)NC(=O)CCc1ccccc1)C(=O)N[C@H](C(=O)NC(C)C(=O)N[C@@H](Cc1c[nH]cn1)C(=O)N1CCC[C@@H]1CN[C@@H](Cc1ccccc1)C(N)=O)C(C)C (stereo in doubt)
Activity [2]: 430 nM | IC50 [1]: 0.75 nM

CC(C)[C@H](NC(=O)[C@H](C)NC(=O)[C@H](Cc1c[nH]c2ccccc12)NC(=O)[C@H](Cc1c[nH]cn1)NC(=O)CCc1ccccc1)C(=O)N[C@H](C)C(=O)N[C@@H](Cc1c[nH]cn1)C(=O)N1CCC[C@@H]1CNC(Cc1ccccc1)C(N)=O (stereo in doubt)
IC50 [1]: 0.038 nM

CC(NC(=O)[C@@H](NC[C@H](C)NC(=O)[C@H](Cc1c[nH]c2ccccc12)NC(=O)[C@H](Cc1c[nH]cn1)NC(=O)CCc1ccccc1)C(C)C)C(=O)N[C@@H](Cc1c[nH]cn1)C(=O)N1CCC[C@H]1CN[C@@H](Cc1ccccc1)C(N)=O (stereo in doubt)
Activity [2]: 47 nM | IC50 [1]: > 10 nM

Source: ChEMBL document CHEMBL1127325, “Potent gastrin-releasing peptide (GRP) antagonists derived from GRP (19-27) with a C-terminal DPro psi [CH2NH]Phe-NH2 and N-terminal aromatic residues” (J Med Chem, 1994)
